# Laboratory results: the RNAGym collection of RNA variant scans (doi:10.1126/science.aae0568)
# This sample holds only a part of the variants without activity.
# B1: tRNA (parent)
# chain: GUUCCGUUGGCGUAAUGGUAACGCGUCUCCCUCCUAAGGAGAAGACUGCGGGUUCGAGUCCCGUACGGAACG
# Variants of: B1
# Experiment: yeast fitness relative to wild type (ratio to wild type); higher = fitter; tRNA-Arg(CCU), competitive growth, 37 C, YPD
# Outline: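 A pool of Saccharomyces cerevisiae strains, each with a tRNA-Arg(CCU) gene variant at the native genomic locus, was competed in YPD at 37°C for 24 hours across six parallel replicates. The variants had been chemically synthesised at a 3% per-site mutation rate over 69 sites, and gene amplicons before and after competition were read by 100-nucleotide paired-end sequencing. Darwinian fitness relative to wild type rested on changes in genotype frequencies. Genotypes required ≥ 100 starting reads, and estimates < 0.5 were set to 0.5.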
row,Variant,yeast fitness
1,G9C G18C C49G,≤ 0.5
2,G9C C31A C62G C66U,≤ 0.5
3,G9C G12A C62G G67A,0.618
4,G9A U19G,0.848
5,G9C A20G G50C,≤ 0.5
6,G9A U32C C33G A37G G52A C55U,0.558
7,G9C A15G C33U A36C G39C C46G G51C,≤ 0.5
8,G9C U13A G25A A40C A57C C61A,≤ 0.5
9,G9C C27G,0.581
10,G9C C27A,0.732
11,G9A U28C C49A,≤ 0.5
12,G9C A36C C61A,0.616
13,G9C A45U C55G,0.533
14,G9C G51C G58A,≤ 0.5
15,G9C A14G A70G,0.746
16,G9C C24U C30G G51A C60U,≤ 0.5
17,G9C A36G C62U,≤ 0.5
18,G9C C11G G56A,≤ 0.5
19,G9C A14G C49G,≤ 0.5
20,G9C A36C C55A,0.525
21,G9C A36C C55U,≤ 0.5
22,G9C C34U A45C G48C,≤ 0.5
23,G9C C29G C34G C60G C62U,≤ 0.5
24,G9C A14C A57G,≤ 0.5

row,Variant,yeast fitness
1,G9C G23A A40C A45C,≤ 0.5
2,G9C C11G C24U C31U G67U,≤ 0.5
3,G9C G17A U64C,≤ 0.5
4,G9C U13C U47G,≤ 0.5
5,G9C A42C A69C,0.564
6,G9C A65G,0.78
7,G9C A65U,0.774
8,G9C A40G A42G A57U,≤ 0.5
9,G9C A21U C31G A40C C62U U64C,0.518
10,G9C C30G U53C,≤ 0.5
11,G9A U64C,0.985
12,G9A U64A,0.811
13,G9A U19G A45G,0.528
14,G9C G18C C49G A65U,0.553
15,G9C C46U A57C,0.662
16,G9C C31G A40C C66U,≤ 0.5
17,G9C C33G G39A C66G,0.59
18,G9C A43C,0.58
19,G9C U16G C29A C66U,≤ 0.5
20,G9C U13C A20C,0.706
21,G9C A14G A43C,≤ 0.5
22,G9C C49U C55U U64C,≤ 0.5
23,G9C U13G U28C G41C A43C A45U U47C C49G U53G A69C,≤ 0.5
24,G9C C11A A14G U47G A69C,≤ 0.5

row,Variant,yeast fitness
1,G9C A57U C62G,≤ 0.5
2,G9C A15G C49A A69U,≤ 0.5
3,G9C C11U G18C C31A,≤ 0.5
4,G9C C27U G41A,0.728
5,G9C C60G G67A,0.572
6,G9C C30A C60U,0.655
7,G9C G17A U19C G23A C49U C55U,≤ 0.5
8,G9C C31U A65U,≤ 0.5
9,G9A U19C G23C C49U,≤ 0.5
10,G9A U59A C66A,0.55
11,G9C C11G,0.525
12,G9C A37G G41A,≤ 0.5
13,G9C G10C C61U,≤ 0.5
14,G9C G18A C22G C29U U32G A57U,≤ 0.5
15,G9C A14U,0.509
16,G9A U54C C61G,0.565
17,G9A U32C A43G G52A C61G,0.63
18,G9C U16A C29A G58C A69U,0.645
19,G9C A36G A70G,≤ 0.5
20,G9C A15G A21G G48A C49G C60A,≤ 0.5
21,G9C A14U C62G,≤ 0.5
22,G9A U19G A57G,0.503
23,G9C G41C A45U G50A G67C,0.616
24,G9C U16C A42C,≤ 0.5

row,Variant,yeast fitness
1,G9C U13A G25A A65U,≤ 0.5
2,G9A U28A G41C A65C G67C,0.579
3,G9C U13C,0.626
4,G9C C24G A65C,≤ 0.5
5,G9C A37C C46U U53A,≤ 0.5
6,G9C C29U C30A G56A,≤ 0.5
7,G9A U19G A37C A43U C46G G68A,≤ 0.5
8,G9A U19C G23C,≤ 0.5
9,G9C A20U U28A C62U,≤ 0.5
10,G9C G58C U59A C60U,≤ 0.5
11,G9C G10C C33U,≤ 0.5
12,G9C A40U,0.756
13,G9A U32C C33G A37G G52A C55U G63A A65U,≤ 0.5
14,G9C U13A G25A A40C C66U,≤ 0.5
15,G9C C24U U26G U54G,≤ 0.5
16,G9C A15C A36U A43U,0.738
17,G9C C27A C29U A37C,0.637
18,G9C A15U,0.603
19,G9C A15C,0.609
20,G9C C61A G67A,≤ 0.5
21,G9C G41A C60G A65G,≤ 0.5
22,G9C C27U C33G A37G,≤ 0.5
23,G9C G10C C29G C66U,≤ 0.5
24,G9C C30G G68C,≤ 0.5

row,Variant,yeast fitness
1,G9C A15G C27A C31G C61U,≤ 0.5
2,G9C U16G A65U,≤ 0.5
3,G9C U13A G25A A40C A57C C61A G67A,0.553
4,G9C A40C G51C U64C,0.79
5,G9C G67A,0.58
6,G9C A14U A69G,≤ 0.5
7,G9C G68C A69C,≤ 0.5
8,G9C A21U C66A,0.585
9,G9C G50C C60U C62A,≤ 0.5
10,G9C A15U U28G C66A,≤ 0.5
11,G9C G51C G52A C60A A70U,≤ 0.5
12,G9C C62U G67C,≤ 0.5
13,G9A U32G A40C C46G,≤ 0.5
14,G9C A15C U35C U59A G63A,≤ 0.5
15,G9C C24G G39C C55U A65C,≤ 0.5
16,G9C C34G G52A G56A,≤ 0.5
17,G9C A15U G17A A37U A45C,≤ 0.5
18,G9C A14C G44C A57C,0.573
19,G9C A14C G44C A57U,≤ 0.5
20,G9C C29U A36U G63A G67A,≤ 0.5
21,G9C A42G A57U,0.521
22,G9C G52C C60A,≤ 0.5
23,G9A U54A A69C,0.746
24,G9C C29U A70G,0.602

row,Variant,yeast fitness
1,G9C G39C A69U,≤ 0.5
2,G9C A20C C31A A57C C66A A69U,0.572
3,G9C A15C U53C C55G,≤ 0.5
4,G9C A20U U47C,≤ 0.5
5,G9C A15U A21C C29A,0.773
6,G9C U13C C30A C46A G48C A70C,0.548
7,G9C G12A,0.629
8,G9C C22A C34A,≤ 0.5
9,G9C C46U,0.896
10,G9C C29U A36U G67A,0.501
11,G9A U28C C30U A69U,≤ 0.5
12,G9C G17A U19C G23A A42G C49U C55U,≤ 0.5
13,G9C G12C U47G G67C,0.607
14,G9C U13C C30G C61U,≤ 0.5
15,G9C G18C,0.525
16,G9C A40U A65C,0.531
17,G9C C30A U35C C46G U54C G67C,≤ 0.5
18,G9C C29G C30G G41A,≤ 0.5
19,G9C U13C A43U,0.618
20,G9C C27U A42U G63C,≤ 0.5
21,G9A U26A A43U C55U,≤ 0.5
22,G9C A42G G52A,≤ 0.5
23,G9C C34G C61U C66U,0.58
24,G9C U19A G58A A65G,≤ 0.5

row,Variant,yeast fitness
1,G9A U59C A69U,0.776
2,G9C G12A C61G,≤ 0.5
3,G9A U59A A69G,0.697
4,G9C C11A G23A A37U C60U,≤ 0.5
5,G9C A14U A21C,0.61
6,G9C A14G U47C,≤ 0.5
7,G9C G12A C29A G38A A69G,≤ 0.5
8,G9A U28C A40C G48A,≤ 0.5
9,G9C G18C U32G G41C C46U,≤ 0.5
10,G9C C46U G48C C62U,≤ 0.5
11,G9C A15C U16A A70C,≤ 0.5
12,G9C A15C C46U,0.592
13,G9C G17A U19C G23A G67U,≤ 0.5
14,G9C A14G G67A,≤ 0.5
15,G9A U28A C62U G68A,≤ 0.5
16,G9C C24G,≤ 0.5
17,G9C C24A,≤ 0.5
18,G9C A69C,0.821
19,G9C A69U,0.841
20,G9C U16G A37C,0.735
21,G9C A42U C61U U64A A69G,≤ 0.5
22,G9C C22G C30A A42U U59C,≤ 0.5
23,G9C C11U C30G A43C,≤ 0.5
